Compound activity: PubChem BioAssay, Johns Hopkins Ion Channel Center
Hits are enriched below; roughly 3.8% of the tested compounds scored in any of these assays.
hERG rescue = shields human hERG channel from block by proarrhythmic agents | Q12809 | CHO-hERG, FluxOR thallium flux, dofetilide IC70 present | activation (rescue from dofetilide block), less the hit threshold, % at 10 µM | 0.51% of 310,000 active | AID 1511;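 active = activation above the mean of controls blocked by dofetilide plus 5 SD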;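 also: thallium influx through hERG after potassium depolarization seen as dye fluorescence rise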
KCNK9 block = human KCNK9 channel inhibition. Q9NPC2. HEK293 KCNK9, FluxOR thallium flux fluorescence; active compounds read low. B-score at 10 µM. 1.2% of 310,000 active;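 active = ratio B-score over 3 SD below the library mean, with starting fluorescence within 5 SD of its mean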;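 also: negative B-score means less thallium flux so channel inhibition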
KCNQ1 act = potentiates or activates the human KCNQ1 potassium channel. P51787. CHO-K1 KCNQ1, thallium flux FluxOR fluorescence; active compounds read high. B-score at 10 µM. 0.35% of 310,000 active. AID 2648;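 active = fluorescence ratio B-score, a plate-corrected score, at least three library SD, with initial intensity B-score within 5 SD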
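Assay system: CHO-K1 cells stably expressing KCNQ1; Medium: assay buffer with matched DMSO; Also added: K+/Tl+ depolarizing stimulus; Dosing: single dose; Timing: dye 90 min, compound 20 min, room temperature; Measured by: kinetic FluxOR thallium fluorescence, 10-s 1-Hz baseline, 110-s post-stimulus read; Read-out: peak-minus-minimum fluorescence over initial fluorescence, negative-control normalized, B-scored.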
KCNQ1 block = inhibitors of human KCNQ1 potassium channel | CHO-K1 KCNQ1, FluxOR thallium flux fluorescence; active compounds read high | 1.3% of 310,000 active | B-score at 10 µM | P51787;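 active = compounds whose thallium flux B-score, printed positive for inhibition, exceeds three library SD while starting fluorescence stays within three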;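 also: channel opened by potassium depolarization with thallium stimulus after 20 min compound exposure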
Kir21 inh = inhibitors of mouse Kir2.1 inward-rectifier potassium channel; P35561; HEK293-Kir2.1, FluxOR thallium flux fluorescence; active compounds read low; B-score at 10 µM; 0.85% of 310,000 active;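 active = fluorescence ratio B-score at or below minus 3 SD of library scores, with starting-brightness B-score within 2 SD, cut at about -4.2 in these data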;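 also: channel flux triggered by added potassium and thallium sulfate stimulus; B-score of peak minus minimum fluorescence over baseline after thallium stimulus; more negative B-score means stronger Kir2.1 block with less thallium influx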
Target sequence (P35561 whole entry, looked up): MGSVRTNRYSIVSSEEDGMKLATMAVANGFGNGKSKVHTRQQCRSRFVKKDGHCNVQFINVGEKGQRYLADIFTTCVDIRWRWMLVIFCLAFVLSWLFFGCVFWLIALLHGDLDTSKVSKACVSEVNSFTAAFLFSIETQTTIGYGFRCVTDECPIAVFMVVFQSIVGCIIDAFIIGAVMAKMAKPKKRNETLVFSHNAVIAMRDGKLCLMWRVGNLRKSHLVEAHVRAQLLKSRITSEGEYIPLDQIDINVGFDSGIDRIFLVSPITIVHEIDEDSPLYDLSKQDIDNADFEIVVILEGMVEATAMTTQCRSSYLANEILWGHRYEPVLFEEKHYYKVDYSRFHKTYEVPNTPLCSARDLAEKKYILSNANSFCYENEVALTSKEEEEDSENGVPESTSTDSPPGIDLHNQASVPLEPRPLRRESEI
KCNK3 inh = human KCNK3 channel inhibition, primary screen; B-score at 10 µM; 0.84% of 340,000 active; CHO-KCNK3 thallium flux, FluxOR fluorescence; active compounds read low; O14649; AID 602410;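 active = B-score under library mean minus 4 SD, starting fluorescence ratio at most library mean plus 5 SD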;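 also: more negative B-score means stronger inhibition of thallium flux through KCNK3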
KCNK9 inh conf = confirmation of human KCNK9 potassium channel inhibitors. shares compounds with KCNK9 block. HEK293 KCNK9 cells, FluxOR thallium flux fluorescence. inhibition, % at 10 µM. 43% of 4,900 active;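 active = thallium signal inhibited by more than 5 SD of the compound-free buffer control wells, on both duplicate plates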;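 also: 0% = assay buffer control wells without compound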
Kir2-1 spec = tests whether KCNK9 modulators also affect mouse Kir2.1; inhibition, % at 10 µM; shares compounds with KCNK9 block; 4% of 4,900 active; Kir2.1 cells, FluxOR thallium flux fluorescence;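 active = thallium signal drop more than 5 SD beyond the mean of the no-compound control wells, seen in both duplicate plates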;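 also: signal is fluorescence rise after thallium addition divided by baseline fluorescence; plate controls were assay buffer only for no effect and full block by chlorpromazine control for full effect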
KCNK9 uninduced = non-induced cell nonspecific activity of KCNK9 modulators | shares compounds with KCNK9 block | non-induced KCNK9-HEK293, FluxOR thallium flux | inhibition, % at 10 µM | 40% of 4,900 active | AID 492997;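 active = thallium signal drop beyond 5 SD of the untreated control mean, on both duplicate plates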;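 also: plate controls were buffer only IC0 wells for no effect and SID17386958 at its maximal inhibitory level for full effect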
Active calls of the source: *; i = inactive; . = not tested or not shown.

SMILES | hERG rescue | KCNK9 block | KCNQ1 act | KCNQ1 block | Kir21 inh | KCNK3 inh | KCNK9 inh conf | Kir2-1 spec | KCNK9 uninduced
Cc1ccc(C)c(CN2C(=O)C3(OCCCO3)c3ccccc32)c1 | -14.3 | i | i | i | 0 | i | . | . | .
COc1cccc(C(=O)NC(C)c2ccc(-c3ccccc3)cc2)c1OC (configuration not stated) | -8.0 | i | i | i | 0.21 | i | i | i | i
CCc1ccccc1N1C(=O)CC(Sc2nccc(C)n2)C1=O (configuration not stated) | -6.0 | i | i | i | -1.49 | i | i | i | i
CCc1cc(=O)oc2cc3oc(C)c(C)c3cc12 | -5.1 | i | i | i | -1.65 | i | . | . | .
Cc1cc(C)c2c(N)c(C(=O)Nc3ccc(F)cc3)sc2n1 | -5.6 | i | i | i | -0.15 | i | . | . | .
CCC(c1nnnn1Cc1ccco1)N1CCN(c2cc(Cl)ccc2C)CC1 (configuration not stated) | -6.5 | -10.8* | i | i | -0.2 | i | 53.5%* | i | 42.0%*
CCOC(=O)c1ccc(NC(=O)NCCc2cnc[nH]2)cc1 | -13.7 | i | i | i | 1.18 | i | . | . | .
S=c1[nH]c(-c2ccccc2)cn1/N=C/c1cccs1 | -11.3 | i | i | i | -0.36 | i | . | . | .
Cc1ccc(C(=O)NCc2ccc(Cl)c(Cl)c2)o1 | -5.7 | i | i | i | 0.62 | i | . | . | .
COCCCN(C(=S)Nc1cc(Cl)cc(Cl)c1)C(C)c1ccncc1 (configuration not stated) | -8.1 | i | i | i | -1.19 | i | . | . | .
N#Cc1nc(-c2ccc(Cl)cc2)oc1N1CCCCC1 | -1.7 | -8.3* | i | i | 1.57 | i | i | i | 30.0%*
Cc1ccc(NC(=O)c2nc[nH]c2C(=O)N[C@@H](C)c2ccccc2)cc1 | -10.5 | i | i | i | 0.02 | i | . | . | .
Cc1ccc(C2CC2C(=O)NNC(=S)Nc2cccc(Cl)c2)cc1 (configuration not stated) | -22.4 | i | i | 6* | -2.08 | i | i | i | i
Cc1ccc(/C(=N\O)c2oc3c(C)c4oc(=O)cc(C)c4cc3c2C)cc1 | -5.8 | -9.32* | i | 8* | 0.04 | i | 28.0%* | i | 44.5%*
COc1ccc(Cl)cc1NC(=O)NCC1CCN(Cc2cc(C)ccc2C)CC1 | -15.2 | i | i | i | -0.55 | i | . | . | .
CCC(=O)N(CCC(Cc1ccccc1)c1ccco1)Cc1ccco1 (configuration not stated) | -23.2 | -9.92* | i | i | -12.1* | i | 46.5%* | 50.0%* | 35.5%*
COC(=O)CCc1c(C)c(C#N)c2nc3ccccc3n2c1N1CCCC1 | -4.5 | i | i | i | 0.67 | i | . | . | .
O=C(O)CSc1cc(NS(=O)(=O)c2ccc(Br)cc2)c2ccccc2c1O | -7.0 | i | i | i | 1.26 | i | i | i | 28.5%*
CC(/C=C1\SC(=S)N(NS(=O)(=O)c2ccccc2)C1=O)=C\c1ccccc1 | 10.3* | i | 14* | i | 0.06 | i | i | i | i
CCSc1nc2cc(C(=O)OC)ccc2c(=O)n1CC | 1.1 | i | i | i | -1.4 | i | . | . | .
Cc1ccc(S(=O)(=O)NCCc2ccccc2)cc1 | -7.8 | i | i | i | -1.39 | i | . | . | .
CC(C)(C)c1ccccc1OCCOCCN1CCCCCC1 | -17.9 | i | i | i | 0.27 | i | . | . | .
CCCCN(CC)C(=O)CSc1nc2n[nH]c(C)c2c(=N)n1-c1cccc(C)c1 | -3.4 | -9.25* | i | i | -0.4 | i | 33.5%* | i | i
CC(/C=C1\SC(=S)N(NS(=O)(=O)c2ccc(C)cc2)C1=O)=C\c1ccccc1 | 2.1 | i | 39* | i | 1.49 | i | i | i | i
COc1ccc(-c2csc(Nc3cc(C)ccn3)n2)cc1OC | -1.9 | i | i | i | -0.16 | i | . | . | .
SMILES | hERG rescue | KCNK9 block | KCNQ1 act | KCNQ1 block | Kir21 inh | KCNK3 inh | KCNK9 inh conf | Kir2-1 spec | KCNK9 uninduced
COc1ccc(Br)cc1[C@H]1[C@@H]2C=CCC[C@@]2(C)C(=O)N1Cc1ccccc1 | -10.9 | -14.5* | i | i | 0.04 | i | 66.5%* | i | 49.0%*
Cc1cccc(C(=O)Nc2ccc(C(=O)c3ccccc3)cc2)c1 | -2.5 | -15.2* | i | i | -0.03 | i | 60.0%* | i | 27.0%*
O=C(Nc1ccccc1)c1ccc2nc(-c3ccco3)c(-c3ccco3)nc2c1 | -10.4 | i | i | i | 0.94 | i | . | . | .
CCOC(=O)C1=C(CSc2nc3c(cc2C#N)CN(C)CC3)OC(N)=C(C#N)C1c1ccc(Cl)cc1 (configuration not stated) | -7.2 | i | i | i | 0.38 | i | . | . | .
Cn1c(=O)c(=O)n(C)c2cc(N3CCCCC3)c(NS(=O)(=O)c3ccc([N+](=O)[O-])cc3)cc21 | -5.5 | i | i | i | 0.03 | i | . | . | .
CC(C)(C)C(=O)NC(=S)Nc1ccccc1C(=O)NC1CCCCC1 | -17.0 | i | i | i | -1.63 | i | . | . | .
CCCCOc1ccc(C2OC34CCCCC3C(C#N)(C#N)C2(C#N)C(=N)O4)cc1 (configuration not stated) | -15.0 | i | i | i | -0.03 | i | . | . | .
COc1cccc(C(=O)C2CCCN(C/C=C/c3ccccc3OC)C2)c1 (configuration not stated) | -32.7 | i | i | i | 0.02 | i | i | i | i
CCOC(=O)c1c(C)oc2c1cc(O)c1ccccc12 | -1.4 | i | i | i | -1.37 | i | . | . | .
O=C(NCC(c1ccco1)N1CCc2ccccc2C1)c1cccc(Br)c1 (configuration not stated) | -9.1 | -12.2* | i | i | -0.38 | i | i | i | 25.5%*
O=C(Nc1ccc(F)cc1)Nc1cccnc1 | -9.2 | i | i | i | -1.21 | i | . | . | .
O=C(CCl)N(c1ccc(Cl)cc1)c1c[nH]c2ccccc12 | -17.1 | i | i | i | -4 | i | i | i | i
